Source: PubChem
CHOP inh – blocks CHOP induction under ER stress | CHO-K1 CHOP-promoter luciferase, tunicamycin-induced, 15-18 h | inhibition, % at 10 µM | 220,000 compounds, 3.8% hits | AID 2732;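 active means compounds that reduced the stress-induced luciferase reporter signal by more than about 70% of percent inhibition, limit read from the data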
MPTP inh – blocks calcium-induced mitochondrial swelling; isolated mouse mitochondria, Ca2+ swelling absorbance, 30 min; inhibition, % at 10 µM; 360,000 compounds, 1.4% hits; AID 602449;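 active means inhibition of 50% or more, scaled per plate between neutral and stimulator controls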
XBP1 UPR activ – activators of adaptive arm of unfolded protein response (XBP1); CHO-XBP1 luciferase reporter, IRE1-XBP1 UPR activation, luminescence; percent of tunicamycin response, DMSO as zero; activation, % at 20 µM; 330,000 compounds, 0.33% hits; AID 463104;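 active means versus positive control, 20 µM dose yields 30% or more activation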
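Assay system: IRE1-XBP1 luciferase reporter CHO line. Input: 1000 cells/well. Buffer or medium: F12 with 10% serum. Doses: 20 µM, 1% DMSO. Times: overnight seeding at 37 °C, 6 h compound treatment at 37 °C. Technique: Steady-Glo luciferase glow luminescence, 10 min after reagent addition.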
NR3A LBD binder – NR3A (human) ligand-binding domain modulation; NR3A LBD differential scanning fluorimetry, Tm shift; 0% = protein alone, 100% = glycine-bound protein; Tm shift relative to glycine control, % at 25 µM; 340,000 compounds, 2.5% hits; AID 1259313;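 active means melting temperature shift of at least 10% of the positive control shift, at one fixed dose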
aDG glyco act – increases alpha dystroglycan glycosylation | Pro5-aDG cells, alpha-DG glycosylation AlphaScreen (IIH6); 0% Pro5, 100% B10-LARGE cell signal | activation, % at 10 µM | 360,000 compounds, 0.22% hits;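 active means activation of at least 8% versus controls, or a plate z-score of at least 8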;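 further: Pro5 are CHO cells carrying HIG-tagged alpha-DG that lacks glycosylation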
CHOP UPR activ – apoptotic UPR (CHOP) activation. AID 449763. activation, % at 10 µM. 330,000 compounds, 0.34% hits. CHO-CHOP luciferase reporter, luminescence; percent of tunicamycin response over DMSO baseline;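 active means at 10 µM dose, activation of 40% or more, normalized to positive control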
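Assay system: CHO cells with stable CHOP pathway luciferase reporter; Buffer or medium: F12 plus 10% serum; Times: 16-18 h cell attachment, then 6 h compound exposure, 37 °C; Signal: luciferase luminescence; Read-out basis: percent activation relative to tunicamycin control; Control set: tunicamycin high control, DMSO low control.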
Rh123 counter – membrane potential counter-screen of mitochondrial pore inhibitors. shares compounds with MPTP inh. isolated mitochondria, Rhodamine 123 fluorescence. inhibition, % at 10 µM. 5,000 compounds, 78% hits; in the data active means inhibition above about 22%
MPTP abs DR – dose response confirmation of mitochondrial permeability transition pore inhibitors. shares compounds with MPTP inh. isolated mitochondria swelling, absorbance. IC50, µM. 780 compounds, 58% hits. AID 651561; in the data active means IC50 below about 20 µM
MPTP cs DR – counter-screen for mitochondrial permeability transition pore inhibitors, dose response; shares compounds with MPTP inh; isolated mitochondria counterscreen, fluorescence read-out; IC50, µM; 780 compounds, 49% hits; AID 651564; in the data active means IC50 below about 80 µM
Each line names hits and unclear results; the compound was inactive in the other large screens (follow-up assays come after a bar, where shown). Hits are enriched below; roughly 5.6% of the tested compounds scored in any of these assays.

Cc1sc2ncnc(N3CCN(S(=O)(=O)c4ccc(Br)cc4)CC3)c2c1C	MPTP inh 93 (no result: CHOP inh) | Rh123 counter 110
CC(=O)c1sc(N/N=C/c2cccc([N+](=O)[O-])c2)nc1C	none (no result: CHOP inh)
O=C(/C=C/c1cn(CC(O)CN2CCCCC2)c2ccccc12)c1ccccc1 (stereo unspecified)	none (no result: XBP1 UPR activ, CHOP UPR activ)
CNc1nc(N)c([N+](=O)[O-])c(NC2CCCCC2)n1	none (no result: CHOP inh)
CCCNC(=O)CC(NS(=O)(=O)c1ccc(OC)cc1)c1ccco1 (stereo unspecified)	none
Cc1ccc(NC(=O)CC(O)(C(F)(F)F)C(F)(F)F)c(Br)c1	MPTP inh 53 | Rh123 counter 79
COc1cc(CNn2nnnc2N)cc(Br)c1OCc1c(Cl)cccc1Cl	MPTP inh 52 | Rh123 counter 30
COc1ccc(/C(C)=N/OCC(=O)N=Nc2c(O)[nH]c3ccc(Br)cc23)cc1	MPTP inh 57 | Rh123 counter inactive | MPTP abs DR inactive | MPTP cs DR 10
Cc1sc2ncnc(N3CCN(CCOc4ccc(Cl)cc4)CC3)c2c1C	CHOP inh 92, MPTP inh 100 | Rh123 counter 102
CCOC(=O)c1sc(NC(=O)CSc2nc3c(cc2C#N)CCCCC3)c(C#N)c1C	MPTP inh 91 | Rh123 counter inactive | MPTP abs DR inactive | MPTP cs DR 9.8
O=C(Nc1ccc(Cl)cc1)Nc1nnc(CSCc2ccccc2Cl)s1	MPTP inh 79 | Rh123 counter 57
CCOC(=O)c1oc2ccccc2c1COC(=O)C(C)NC(=O)c1ccco1 (stereo unspecified)	none (no result: CHOP inh)
COC(=O)c1ccc(C(=O)Nc2ccc3nc(-c4cccnc4)[nH]c3c2)cc1	none
O=C1CCc2ccc(OCCCCN3CCN(c4cccc(Cl)c4Cl)CC3)cc2N1	MPTP inh 79.7 | Rh123 counter 20.3
O=C1C2CC=CCC2C(=O)N1c1ccc(NCCc2ccc(O)cc2)c([N+](=O)[O-])c1 (stereo unspecified)	MPTP inh 91.4 | Rh123 counter 76.3
COc1ccc(S(=O)(=O)Nc2cccc(S(=O)(=O)N3CCCCCC3)c2)cc1	none (no result: XBP1 UPR activ, CHOP UPR activ)
CCc1cc(=S)n2c([nH]c3ccccc32)c1C#N	MPTP inh 101 | Rh123 counter 68
CN=C1SC(CC(=O)Nc2ccccc2F)C(=O)N1/N=C/c1ccc(O)c(OC)c1 (stereo unspecified)	none
O=C(COC(=O)C1CC2C=CC1C2)Nc1cccc(S(=O)(=O)N2CCCCC2)c1 (stereo unspecified)	MPTP inh 58.8 | Rh123 counter 37.5
O=C1c2cccc(OCC(=O)N3CCCc4ccccc43)c2CCN1Cc1cccnc1	MPTP inh 82 | Rh123 counter 34
Cc1ccc(NC(=O)Cc2ccc(Cl)c(Cl)c2)cc1S(=O)(=O)N(C)C	MPTP inh 88 | Rh123 counter 88
NC(=O)c1ccc(SCC(=O)OCC(=O)N2CCN(C(=O)c3ccco3)CC2)c([N+](=O)[O-])c1	none (no result: CHOP inh)
Cc1ccc(N/N=C(\C#N)C(N)=S)cc1C	MPTP inh 67 | Rh123 counter 89
CN1CCN(C(=O)c2cc(=O)c3cc(Cl)cc(Cl)c3o2)CC1	none (no result: CHOP inh)
OC(c1ccc(F)c(F)c1)c1nc(-c2cccc(C(F)(F)F)c2)cs1 (stereo unspecified)	none (no result: CHOP inh, XBP1 UPR activ, NR3A LBD binder, CHOP UPR activ)
COc1cc(CNCCNC(=O)c2nonc2N)ccc1OCc1ccc(Cl)cc1	MPTP inh 83.3 | Rh123 counter 28.2
CC1(C)CC(=O)C(C(C2=C(O)CC(C)(C)CC2=O)c2ccc(Br)s2)C(=O)C1 (stereo unspecified)	MPTP inh 73 | Rh123 counter 80
O=C1CC(c2ccccc2)=Nc2ccccc2N1Cc1ccccc1	none
COc1ccc(C(CNC(=O)c2ccc(-c3ccccc3)cc2)N(C)C)cc1OC (stereo unspecified)	MPTP inh 80 (no result: CHOP inh) | Rh123 counter inactive | MPTP abs DR 19 | MPTP cs DR inactive
Cc1csc2c(N3CCN(S(=O)(=O)c4ccc(Cl)cc4)CC3)ncnc12	MPTP inh 67 | Rh123 counter 21
C/C(=N\NC(=O)c1ccccc1F)c1ccc2c(c1)Nc1ccccc1S2	none
O=C(Nc1ccc(Cl)c(C(F)(F)F)c1)c1ccco1	MPTP inh 80.6 | Rh123 counter 73.5
CCCC(=O)Nc1cc(-c2nn(C)c(=O)c3ccccc23)ccc1N1CCCCC1	none (no result: CHOP inh)
CC(C)(C)c1ccc(S(=O)(=O)N2CCC(O)(c3ccc(Cl)cc3)CC2)cc1	MPTP inh 84.1 | Rh123 counter 91.9
CC(C)c1cc(C(=O)Nc2cc(Br)ccc2O)no1	CHOP inh 78.1, MPTP inh 58.0 | Rh123 counter 61.5
COc1ccc(N2CCN(C(=O)C3(C)CC3(Cl)Cl)CC2)cc1 (stereo unspecified)	none
O=C(CN1C(=O)NC2(CCCC2)C1=O)N1CCN(c2ccc(C(F)(F)F)cc2[N+](=O)[O-])CC1	none (no result: CHOP inh, XBP1 UPR activ, CHOP UPR activ)
Cc1cc(=O)[nH]c(SCC(=O)O)c1C#N	none
CCN(CC)c1ccc2nc3ccc(N)cc3[n+](-c3ccccc3)c2c1	MPTP inh 54 (no result: CHOP inh) | Rh123 counter 24
CC(C)c1ccc(NC(=S)Nc2ccc(OC(F)(F)F)cc2)cc1	MPTP inh 90 | Rh123 counter 90
O=C(O)CSc1nc(-c2ccccc2)nc2c1oc1ccccc12	none
CCSc1nsc(NC(=O)Nc2cccc(F)c2)n1	MPTP inh 98, NR3A LBD binder 32 (no result: CHOP inh) | Rh123 counter 80
COc1cccc(C(=O)Nc2ccc(Cl)c(C(F)(F)F)c2)c1	CHOP inh 70.9, MPTP inh 99.2 | Rh123 counter 89.0
COc1cccc(/C=C2/SC(=S)N(CCCC(=O)Nc3ccc(O)cc3)C2=O)c1	none (no result: CHOP inh)
Cc1ccc(SC(c2ccc(C)cc2)C(Cn2cncn2)C(=O)c2ccccc2)cc1 (stereo unspecified)	none
CC(C)=CCN1CCN(CCC2=C(C)CCCC2(C)C)CC1CCO (stereo unspecified)	none
Cc1ccc2nc(-c3ccc(NC(=S)NC(=O)C(C)C)cc3)sc2c1	none
